Source: PubChem
eIF4E-4G inh: inhibitors of eIF4E and eIF4G interaction in translation initiation; P63073+Q04637; TR-FRET eIF4E-eIF4GI(517-606) binding, 2 h; inhibition, % at 21.7 µM; actives 0.37% (n = 220,000); AID 782;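 also: 0% = full FRET control wells and 100% = background wells lacking eIF4GI fragment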
14-3-3 Bad inh: disrupts binding of bovine 14-3-3 zeta to phospho-Bad peptide | P63103 | TR-FRET 14-3-3zeta/Dy647-pBad peptide displacement, 1 h | inhibition, % at 21.7 µM | actives 0.71% (n = 220,000);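 active = inhibition above about 70%, limit read from the data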;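 also: 0% = full 14-3-3 plus peptide FRET controls and 100% = background without 14-3-3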
RBBP9 inh: human RBBP9 hydrolase inhibition; recombinant RBBP9, FP-Rh probe fluorescence polarization; inhibition, % at 7.94 µM; actives 0.2% (n = 220,000);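 active = inhibition above the campaign mean of all tested compounds plus 3 SD, cut at about 14% in these data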;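 also: plate controls were DMSO wells with RBBP9 for no effect and wells lacking RBBP9 protein for full effect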
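Measured by – fluorescence polarization · Test system – RBBP9 protein · Input – 2.5 µM RBBP9 dispensing solution, before mixing · Measure – percent inhibition from mP, scaled between DMSO and no-protein wells · Benchmarks – DMSO-treated enzyme wells and wells lacking RBBP9 · Times – preincubation 30 min plus labeling 45 min at 25 °C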
EBV gp42 inh: inhibitors of Epstein-Barr virus glycoprotein 42; Q1HVG2; Fluorescence polarization binding assay, mP read-out; AID 1085; actives 0.42% (n = 220,000); inhibition, % (tested at 21.74 µM); in the data active = inhibition above about 50%
WT yeast gro inh: growth inhibition of WT yeast, mitochondrial fusion screen; mitochondrial fusion phenotypic screen, WT strain; inhibition, % at 10 µM; actives 2.1% (n = 190,000); AID 1362; in the data active = inhibition above about 58%; tested in S. cerevisiae
p47phox inh: inhibitors of human p47phox binding; AID 1274; actives 0.53% (n = 220,000); p47phox/p22phox peptide binding, fluorescence polarization, 2 h; inhibition, % at 24.7 µM;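 also: 0% = p47phox with labelled peptide and 100% = labelled peptide alone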
Starred values were filed as active, the others as inactive; x = no result given; + = active, no number; [ ] = dose if it differs, or a comment. Sampled rows, rich in hits. Any-hit rate of the full collection: about 3.7%.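 The calls were made as follows, unless noted: active = inhibition above about 30% (limit read from the data); inactive = the rest.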

SMILES	eIF4E-4G inh	14-3-3 Bad inh	RBBP9 inh	EBV gp42 inh	WT yeast gro inh	p47phox inh
Cn1c2ccccc2c2cnn(CC(=O)N3CCCCC3)c(=O)c21	2.1	5.4	-0.3	-15.8	x	-8.8
COC(=O)[C@@H]1[C@@H](C#N)C2(c3ccccc3-c3ccccc32)N(c2ccc(Cl)cc2)N1C#N	3.7	-8.2	-9.0	3.8	73.6*	-1.4
CC(=O)Nc1ccc(C(=O)OCC(=O)Nc2ccccc2Sc2ccccc2)cc1	3.2	8.9	-15.2	-3.2	83.0*	-17.1
O=c1[nH]c(-c2ccccn2)nc2sc(-c3ccccc3)cc12	-2.7	-1.7	-4.3	-10.1	75.5*	-0.1
Cc1nc(C)c(C(=O)O)s1	-8.1	-2.7	-6.5	31.4	x	-9.8
COc1cccc(OC)c1OCc1cc(C2C3CCCC=C3C(C#N)=C(N)C2(C#N)C#N)c(C)cc1C (stereo not drawn)	0.8	-14.6	-0.6	-24.0	-3.9	-53.7
Cc1ccc(NS(=O)(=O)c2cc(C(=O)N3CCc4ccccc4C3)ccc2Cl)cc1	-3.3	-9.0	-5.7	-0.6	-4.5	-3.9
CSCCC(NS(=O)(=O)c1ccc2c(c1)oc(=O)n2C)C(=O)NCc1cccs1 (stereo not drawn)	3.6	2.2	1.1	-15.9	x	-5.2
CCC1(c2ccc(Cl)cc2)NC(=S)N(c2ccc(C)c(C)c2)N1 (stereo not drawn)	-5.8	-5.2	-1.8	-0.5	x	-18.5
Cc1cccc(NC(=S)N/N=C2/CCCCc3ccccc32)c1	4.6	0.4	-10.5	-10.0	63.2*	-7.1
CCCN1C(=O)/C(=C/c2ccc(N3CCCC3)c(C)c2)NC1=S	1.9	-14.2	-2.0	-27.6	69.4*	-89.3
CC(C)CC(=O)NCCCCc1ccccc1	-4.5	-9.0	-6.9	3.7	-3.6	-10.3
Cc1ccccc1OCCN(C#N)c1nc(N(C)C)nc(N(C)C)n1	-0.1	7.8	-10.6	6.4	27.7	1.8
Nn1c(SCc2ccccc2F)nnc1-c1ccccn1	-3.2	1.2	-3.4	-20.6	x	-16.0
Cc1cc(Cl)cc(Cl)c1CNc1c([N+](=O)[O-])c(=O)oc2ccccc12	-4.4	-21.1	0.2	-10.1	-4.9	-9.8
CC(CC(=O)Nc1ccc(Cl)c([N+](=O)[O-])c1)c1ccccc1 (stereo not drawn)	7.9	-6.8	-3.2	9.0	79.8*	-4.0
Cc1c(O)c2c3c(cccc3c1O)C(=O)N(c1ccccc1)C2=O	1.2	-7.9	-0.2	83.1*	23.1	-12.3
CCn1c2ccccc2c2cc(NC(=O)c3ccco3)ccc21	2.0	91.0*	-5.2	-13.9	31.1	-21.5
Cc1ccc(C(=O)NC(=O)OCCn2c(C)cnc2[N+](=O)[O-])cc1	1.0	74.0*	-7.3	1.7	11.7	9.9
COC(=O)c1cc(C#N)c(N2CC(C)OC(C)C2)nc1C (stereo not drawn)	0.1	5.3	-0.3	7.5	4.1	-12.9
CN(CCn1ccnc1)Cc1cn(Cc2ccccc2)nc1-c1ccc2c(c1)OCO2	-2.6	5.3	-1.7	-9.3	x	-4.7
CCOC(=O)C1=NN(c2cccc(C)c2)C2(S1)SC(C(C)=O)=C(C)N2c1ccccc1 (stereo not drawn)	-9.0	-4.5	0.1	5.3	77.2*	6.6
CCCOc1cc(N(CC)CC)ccc1/C=C(/C#N)c1nc2ccc(C)cc2[nH]1	0.6	-4.6	-10.1	92.2*	7.1	0.2
CCCCN(C)CCNC(=O)c1ccc(Cn2c(=S)[nH]c3ccc(Br)cc3c2=O)cc1	-3.5	-7.2	-7.8	-7.3	5.6	-4.6
CN1C2=CC=CC=CC2=[N+](C)C12C=CC(=[N+]([O-])[O-])C=C2[N+](=O)[O-] (stereo not drawn)	-2.6	-8.1	-1.6	-3.6	22.6	-58.2
SMILES	eIF4E-4G inh	14-3-3 Bad inh	RBBP9 inh	EBV gp42 inh	WT yeast gro inh	p47phox inh
S=c1[nH]c2ccc3ccccc3c2[nH]1	7.4	1.2	-1.2	-7.3	56.9	-2.0
O=C(Nc1ccccc1Sc1ccccc1)c1ccc(F)cc1	4.1	4.6	4.8	-10.9	77.8*	-12.0
Cc1nn(-c2ccccc2C(=O)O)c(=O)c2ccccc12	-2.5	82.1*	-0.6	-9.1	-1.5	3.4
Cc1ccc(S(=O)(=O)NCC(=O)NCC(=O)OC(C(=O)NC(N)=O)C(C)C)cc1C (stereo not drawn)	-3.5	5.2	-2.9	-25.7	x	-8.4
COc1cc2c(C)nc3onc(-c4ccccc4)c3c2cc1OC	-3.0	2.6	0.5	-10.8	2.2	-18.0
Cn1c(=O)oc2cc(S(=O)(=O)N3CCC(C(=O)NCCc4ccccc4)CC3)ccc21	-9.0	-2.5	1.6	-6.3	x	-9.1
COc1ccc(N(C(C)=O)S(=O)(=O)c2cccs2)cc1	-2.8	13.6	6.6	-13.0	0.1	2.0
O=c1[nH]cc(N(CCO)CCO)c(=O)[nH]1	93.9*	0.2	-2.9	4.6	x	7.9
CN(C1CCCCC1)S(=O)(=O)c1cccc(C(=O)OCC(=O)NC2CCCc3ccccc32)c1 (stereo not drawn)	19.7	-2.6	-10.0	-0.1	2.9	-16.9
Cc1nn(-c2ccccc2)c(N)c1N=Nc1ccccc1	1.3	-5.0	-6.5	0.0	23.6	-11.9
CC1Cc2ccccc2N1C(=S)NC(=O)c1ccc(Cl)cc1Cl (stereo not drawn)	-3.4	0.6	-7.6	8.1	59.8*	-28.6
CCN1CCc2c(sc(NC(=S)NC(=O)c3ccccc3)c2C#N)C1	-0.5	79.0*	12.0	-26.9	-5.1	-40.4
CCc1cccc(NC(=O)Cn2c3[n+](c4ccc(C(F)(F)F)cc42)CCCCC3)c1	-2.8	32.4	-12.0	-59.9	13.8	1.1
O=C(Nc1c2c(nc3ccccc13)CCCC2)c1ccccc1Cl	4.7	-5.2	-1.9	-4.8	21.3	-30.7
CCc1ccc(C(=O)NNc2ccc(Cl)cc2)cc1	5.6	2.1	-7.0	-8.4	x	3.5
CCN1/C(=C/c2ccc3cc(C)ccc3[n+]2C)Sc2ccc3sccc3c21	3.5	0.4	-29.0	+	95.2*	-242.9
O=C(Cn1c2ccc(F)cc2c2nc3n(c(=O)c21)CCS3)Nc1ccccc1C(F)(F)F	18.4	81.1*	-10.5	-9.7	1.8	10.3
S=C(Nc1ccc(Cl)cc1)Nc1cccc2cnccc12	8.2	-1.2	-5.4	5.3	61.6*	-11.3
O=S(=O)(c1cc(Cl)ccc1Cl)n1ccnc1	-2.1	7.5	1.3	-15.4	-11.2	146.9*
COc1ccc(-c2csc(NC(=O)CCS(=O)(=O)c3ccccc3)n2)c(OC)c1	-2.3	-8.3	-5.9	-10.3	x	-65.5
Nn1c(SCc2cccc(Br)c2)nnc1-c1ccncc1	2.0	6.0	-3.6	-14.5	x	-2.6
CC(C)(C)NC(=O)c1sccc1C(=O)O	4.3	76.7*	0.8	99.9*	9.9	-14.0
CC(=O)/C(C#N)=C1\NC(=O)C(Cc2ccccc2Cl)S1 (stereo not drawn)	6.3	74.2*	-5.2	-7.0	76.3*	-11.2
COCCn1nnnc1C(c1ccc2ncccc2c1)N1CCN(c2ccccc2F)CC1 (stereo not drawn)	2.2	76.1*	4.2	-10.6	-15.5	1.0
CCN1CCN(CC(=O)c2ccc(OC)cc2)CC1	3.0	-2.8	2.9	-10.7	-17.9	6.4
O=C(Nc1ccc(NC(=O)c2ccccc2O)cc1)Nc1ccc(F)cc1F	-6.1	8.7	-11.3	-27.7	x	-9.2
